Reference: PMC10731006 (Heliyon, 2023)
Converted amounts (≈) assume the structure as drawn. “Also recorded” adds a separate entry of the source.

What was measured:
[1] = test system: cancer cell lines (U87, MCF-7 and A549) compared to normal cells (HDF); test: MTT cytotoxicity, cancer cell lines compared to normal cells; type: cell-based, human; conditions: 96 h treatment
Outline: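 A549 and MCF7 grown in RPMI 1640, HDF and U87 in DMEM, each with 10% FCS, 2 mM L-glutamine, 1% pen-strep, 37 °C, 5% CO2. Cells at 1 × 10^4 cells/ml were adhered overnight, then exposed 96 h to test compound (final 1–600 […] in medium). Controls were blank, untreated, DMSO-matched and cisplatin (1–100 μM/mL). MTT 5 mg/ml for 4 h; DMSO-solubilised formazan read at 540 nm, triplicate. IC50 from curve fitting; selectivity index = HDF IC50 / cancer-line IC50.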

[2] = test system: Staphylococcus aureus (ATCC 10145); test: Micro-broth dilution assay; type: cell-based; conditions: ATCC10145, read-out: MIC SA
[3] = test system: glioblastoma (U-87 MG) cells; test: MTT cytotoxicity assay, U-87 MG; type: cell-based, human; conditions: for IC50: Homo sapiens, U-87 MG, 96 h, read-out: IC50 U87; for SI U87 (selectivity index): IC50 in HDF / IC50 in U87, 96 h
Outline: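 U-87 MG cells were cultured in DMEM with 10% FCS, 2 mM L-glutamine and 1% penicillin-streptomycin at 37 °C, 5% CO2. Seeding was 1 × 10^4 cells/ml; after overnight adherence, test compound diluted in medium (six final levels, 1–600) was applied for 96 h alongside DMSO-matched and cisplatin controls. Read-out: MTT 5 mg/ml for 4 h, DMSO solubilisation, A540, in triplicate, IC50 fitted. SI = IC50 in HDF / IC50 in U87.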

[4] = test system: Gram-positive and Gram-negative bacterial test strains; test: Antibacterial activity, whole panel of test strains; type: cell-based
Outline: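 Disc diffusion followed CLSI (2012). Test compound at 10, 50 and 100 μg/disc was loaded on 6-mm blank filter discs laid on Mueller Hinton agar seeded at 10^6 cells/ml. Strains were S. aureus ATCC 10145, B. cereus ATCC 11778, B. subtilis ATCC 6633, P. aeruginosa ATCC 13048 and E. coli ATCC 25922. Inhibition zones were recorded.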

B. subtilis (ATCC 6633) [5] = test: Agar diffusion test, B. subtilis; type: cell-based; conditions: Bacillus subtilis, ATCC6633, read-out: Zone of inhibition BS
[6] = test system: Escherichia coli (ATCC 25922); test: Micro-broth dilution assay; type: cell-based; conditions: ATCC25922, read-out: MIC EC
[7] = ABTS radical scavenging assay
[8] = test system: Bacillus cereus (ATCC 11778); test: Agar diffusion test, B. cereus; type: cell-based; conditions: ATCC11778, read-out: Zone of inhibition BC
B. subtilis (ATCC 6633) [9] = test: Micro-broth dilution assay; type: cell-based; conditions: Bacillus subtilis, ATCC6633, read-out: MIC BS
[10] = DPPH radical scavenging assay
[11] = test system: breast cancer (MCF7) cells; test: MTT cytotoxicity assay, MCF7; type: cell-based, human; conditions: for IC50: Homo sapiens, MCF7, 96 h, read-out: IC50 MCF-7; for SI MCF-7 (selectivity index): IC50 in HDF / IC50 in MCF-7, 96 h
Outline: (§1)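 Cells were grown in RPMI 1640 with 10% FCS, 2 mM L-glutamine and 1% penicillin-streptomycin at 37 °C under 5% CO2. They were seeded at 1 × 10^4 cells/ml, left overnight to adhere, and exposed 96 h to test compound diluted in medium (six final levels, 1–600), with DMSO-matched and cisplatin controls. MTT at 5 mg/ml was added for 4 h, formazan dissolved in DMSO, and A540 read, in triplicate. IC50 was fitted from the data. SI = IC50 in HDF / IC50 in this line.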

[12] = test system: non-small cell lung cancer (A549) cells; test: MTT cytotoxicity assay, A549; type: cell-based, human; conditions: for IC50: Homo sapiens, A549, 96 h, read-out: IC50 A549; for SI A549 (selectivity index): IC50 in HDF / IC50 in A549, 96 h
Outline: as §1

[13] = test system: Bacillus cereus (ATCC 11778); test: Micro-broth dilution assay; type: cell-based; conditions: ATCC11778, read-out: MIC BC
[14] = test system: human dermal fibroblast (HDF, human dermal cell line); test: MTT cytotoxicity assay, normal cells; type: cell-based; conditions: Homo sapiens, Fibroblast, 96 h, read-out: IC50 HDF
Outline: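 Human dermal fibroblasts were maintained in DMEM with 10% FCS, 2 mM L-glutamine and 1% penicillin-streptomycin (37 °C, 5% CO2). They were seeded at 1 × 10^4 cells/ml, allowed to adhere overnight, then treated 96 h with serially diluted test compound (six final levels, 1–600) beside DMSO-matched vehicle and cisplatin controls. Then MTT 5 mg/ml was added for 4 h, formazan taken up in DMSO, and absorbance read at 540 nm, in triplicate. IC50 was fitted.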

[15] = test system: Pseudomonas aeruginosa (ATCC 13048); test: Micro-broth dilution assay; type: cell-based; conditions: ATCC13048, read-out: MIC PA
[16] = test system: Escherichia coli (ATCC 25922); test: Agar diffusion test, E. coli; type: cell-based; conditions: ATCC25922, read-out: Zone of inhibition EC
[17] = test system: Staphylococcus aureus (ATCC 10145); test: Agar diffusion test, S. aureus; type: cell-based; conditions: ATCC10145, read-out: Zone of inhibition SA
[18] = test system: Pseudomonas aeruginosa (ATCC 13048); test: Agar diffusion test, P. aeruginosa; type: cell-based; conditions: ATCC13048, read-out: Zone of inhibition PA

| SMILES | cytotoxic / anti-proliferative activity in words [1] | MIC [2] | IC50 [3] | SI U87 (selectivity index) [3] | MIC [6] | IC50 ± SD, ABTS [7] | % inhibition ±SD, ABTS ([7]; 5 μg/ml) | % inhibition ±SD, ABTS ([7]; 10 μg/ml) | % inhibition ±SD, ABTS ([7]; 25 μg/ml) | % inhibition ±SD, ABTS ([7]; 50 μg/ml) | % inhibition ±SD, ABTS ([7]; 100 μg/ml) | zone of inhibition at 100 µg/disc [8] | zone of inhibition at 300 µg/disc [8] | zone of inhibition at 500 µg/disc [8] | MIC (B. subtilis (ATCC 6633) [9]) | IC50 ± SD, DPPH [10] | % inhibition ±SD, DPPH ([10]; 5 μg/ml) | % inhibition ±SD, DPPH ([10]; 10 μg/ml) | % inhibition ±SD, DPPH ([10]; 25 μg/ml) | % inhibition ±SD, DPPH ([10]; 50 μg/ml) | further results |
| --- | --- | --- | --- | --- | --- | --- | --- | --- | --- | --- | --- | --- | --- | --- | --- | --- | --- | --- | --- | --- | --- |
| COC(=O)c1cn(C2CC2)c2cc(N3CCN(C(=O)c4c(C)nnn4Cc4ccc(F)cc4)CC3)c(F)cc2c1=O [Compound 6a, methyl 7-(4-(1-(4-fluorobenzyl)-4-methyl-1H-1,2,3-triazole-5-carbonyl)piperazin-1-yl)-1-cyclopropyl-6-fluoro-4-oxo-1,4-dihydroquinoline-3-carboxylate] | remarkable anti-proliferative activity against all three cell-lines; also recorded: significant cytotoxic activity against all cancer cell lines | > 500 µg/mL | 34.6 ± 7.8 µM | 14.6 | > 500 µg/mL | 17.8 ± 1.1 µg/mL (≈ 31.6 µM) | 22.7 ± 0.2% | 48.7 ± 0.5% | 53.5 ± 0.3% | 71.1 ± 1.0% | 75.5 ± 0.5% | 12.7 ± 0.6 mm | 14.6 ± 0.3 mm | 15.3 ± 0.3 mm | 500 µg/mL (≈ 889 µM) | 32.6 ± 2.9 µg/mL (≈ 57.9 µM) | 27.04 ± 0.2% | 40.2 ± 0.4% | 47.2 ± 1.0% | 53.2 ± 0.9% | antibacterial activity in words [4]: bioactivity against Gram-positive bacterial test strains; zone of inhibition at 100 µg/disc (B. subtilis (ATCC 6633) [5]): 11.3 ± 1.2 mm; zone of inhibition at 300 µg/disc (B. subtilis (ATCC 6633) [5]): 13.1 ± 0.6 mm; zone of inhibition at 500 µg/disc (B. subtilis (ATCC 6633) [5]): 14.6 ± 0.7 mm; % inhibition ±SD, DPPH ([10]; 100 μg/ml): 63.3 ± 0.8%; IC50 [11]: 112 ± 10.1 µM; SI MCF-7 (selectivity index) [11]: 4.5; IC50 [12]: 139 ± 9.3 µM; SI A549 (selectivity index) [12]: 3.6; MIC [13]: 500 µg/mL (≈ 889 µM); IC50 [14]: 504 ± 19.9 µM; MIC [15]: > 500 µg/mL |
| COC(=O)c1cn(C2CC2)c2cc(N3CCN(C(=O)c4c(C)nnn4-c4ccc(C(F)(F)F)cc4)CC3)c(F)cc2c1=O [Compound 6d, methyl 7-(4-(1-(4-trifluoromethylphenyl)-4-methyl-1H-1,2,3-triazole-5-carbonyl)piperazin-1-yl)-1-cyclopropyl-6-fluoro-4-oxo-1,4-dihydroquinoline-3-carboxylate] | significant cytotoxic activity against only U-87 and MCF-7 cancer cell lines | 500 µg/mL (≈ 835 µM) | 3.82 ± 2.9 µM | 111.4 | > 500 µg/mL | 31.7 ± 1.9 µg/mL (≈ 53 µM) | 21.1 ± 1.0% | 33.7 ± 0.7% | 42.8 ± 0.3% | 61.6 ± 0.6% | 66.5 ± 0.6% | 9.6 ± 1.2 mm | 11 mm | 13.3 ± 0.6 mm | > 500 µg/mL | 58.8 ± 1.7 µg/mL (≈ 98.2 µM) | 13.8 ± 0.2% | 26.0 ± 0.9% | 42.1 ± 0.6% | 46.2 ± 0.3% | zone of inhibition at 100 µg/disc [16]: 8.3 ± 1.5 mm; zone of inhibition at 300 µg/disc [16]: 10.3 ± 0.7 mm; zone of inhibition at 500 µg/disc [16]: 12.6 ± 0.7 mm; inhibition zones, range over susceptible strains ([4]; agar diffusion): 12–14 mm; zone of inhibition at 100 µg/disc [17]: 10.3 ± 0.6 mm; zone of inhibition at 300 µg/disc [17]: 12.3 ± 0.6 mm; zone of inhibition at 500 µg/disc [17]: 14.6 ± 1.2 mm; % inhibition ±SD, DPPH ([10]; 100 μg/ml): 68.7 ± 0.1%; IC50 [11]: 124 ± 10.6 µM; SI MCF-7 (selectivity index) [11]: 3.4; IC50 [12]: 308 ± 12.1 µM; SI A549 (selectivity index) [12]: 1.4; MIC [13]: > 500 µg/mL; zone of inhibition at 100 µg/disc [18]: 11.7 ± 0.6 mm; zone of inhibition at 300 µg/disc [18]: 13 ± 0.3 mm; zone of inhibition at 500 µg/disc [18]: 13.3 ± 0.6 mm; IC50 [14]: 425 ± 18.5 µM; MIC [15]: 500 µg/mL (≈ 835 µM) |
